SENP6 inh: SENP6 protease inhibitors, primary screen, biochemical, luminescence, uHTS. Sentrin-specific protease 6 (Homo sapiens), Q9GZR1. Recombinant SENP6 catalytic domain, aminoluciferin luminescence. inhibition, % at 10 µM. actives 1.8% (n = 330,000);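 active = inhibition above about 50% at the single tested dose, limit read from the data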;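 also: plate controls were DMSO wells with enzyme for no effect and DMSO wells lacking enzyme for full effect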
UBC13 polyUb: UBC13 polyubiquitin chain formation inhibitors, primary screen, biochemical, TR-FRET, uHTS | AID 485273, 2010 | inhibition, % at 20 µM | Ubiquitin-conjugating enzyme E2 N (Homo sapiens), P61088 | actives 0.47% (n = 330,000); in the data active = inhibition above about 45%, passing the limit was not always enough
SENP8 block-1: human SENP8 protease inhibitors, primary screen, biochemical, fluorescence, Nedd8 protein substrate, uHTS; actives 0.64% (n = 360,000); recombinant SENP8; inhibition, % at 20 µM; AID 602440, 2012; in the data active = inhibition mostly above about 40%, no sharp cut-off; inactive = mostly below about 27%
Apaf1 inhib: inhibitors of human Apaf-1 apoptosome, primary screen, biochemical, DEVD-Rh110 fluorescence, uHTS; Apoptotic protease-activating factor 1 (Homo sapiens), O14727; reconstituted apoptosome caspase-3 activity; inhibition, % at 20 µM; actives 0.71% (n = 330,000); active = inhibition of at least 40% at 20 µM;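 also: plate controls were DMSO wells for no effect and DEVD-CHO caspase inhibitor wells for full effect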
Target sequence (O14727 whole entry, looked up): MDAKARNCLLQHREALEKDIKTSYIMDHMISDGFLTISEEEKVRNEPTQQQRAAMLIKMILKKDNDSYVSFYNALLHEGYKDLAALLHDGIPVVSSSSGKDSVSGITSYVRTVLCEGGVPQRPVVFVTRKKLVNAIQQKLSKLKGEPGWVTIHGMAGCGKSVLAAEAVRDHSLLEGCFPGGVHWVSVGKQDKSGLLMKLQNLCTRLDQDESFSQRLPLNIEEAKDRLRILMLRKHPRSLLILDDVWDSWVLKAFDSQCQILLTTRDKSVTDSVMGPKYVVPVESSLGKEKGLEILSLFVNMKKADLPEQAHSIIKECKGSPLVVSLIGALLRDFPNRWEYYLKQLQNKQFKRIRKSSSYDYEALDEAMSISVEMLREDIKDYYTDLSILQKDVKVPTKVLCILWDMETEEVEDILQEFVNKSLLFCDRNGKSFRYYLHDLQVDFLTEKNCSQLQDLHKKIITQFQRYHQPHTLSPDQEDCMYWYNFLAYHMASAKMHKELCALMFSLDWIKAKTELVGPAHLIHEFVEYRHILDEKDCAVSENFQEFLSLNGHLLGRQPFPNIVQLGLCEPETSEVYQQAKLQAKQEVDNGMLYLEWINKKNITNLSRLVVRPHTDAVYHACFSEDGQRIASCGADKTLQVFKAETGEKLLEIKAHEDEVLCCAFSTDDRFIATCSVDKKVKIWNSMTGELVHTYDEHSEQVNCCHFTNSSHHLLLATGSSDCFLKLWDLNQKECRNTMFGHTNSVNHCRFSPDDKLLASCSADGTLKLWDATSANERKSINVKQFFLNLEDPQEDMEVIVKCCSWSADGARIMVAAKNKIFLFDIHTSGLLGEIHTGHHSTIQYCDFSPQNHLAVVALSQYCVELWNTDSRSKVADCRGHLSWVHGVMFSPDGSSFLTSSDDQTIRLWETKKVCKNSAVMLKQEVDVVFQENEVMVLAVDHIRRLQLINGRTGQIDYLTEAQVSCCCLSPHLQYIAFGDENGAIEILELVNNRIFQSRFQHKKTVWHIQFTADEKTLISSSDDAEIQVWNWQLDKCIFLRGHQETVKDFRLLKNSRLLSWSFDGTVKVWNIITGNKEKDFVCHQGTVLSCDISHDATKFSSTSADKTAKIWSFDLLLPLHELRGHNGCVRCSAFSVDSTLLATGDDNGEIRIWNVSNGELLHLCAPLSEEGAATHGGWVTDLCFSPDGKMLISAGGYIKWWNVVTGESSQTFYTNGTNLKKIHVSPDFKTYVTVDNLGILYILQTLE
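detection = Rh110 fluorescence intensity | test system = biochemical Apaf-1 apoptosome reconstitution | also added = cytochrome c and DEVD-Rh110 substrate | schedule = 30 min plus 50 min, RT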
SENP8 block-2: SENP8 protease inhibitors, primary screen, biochemical, luminescence. purified SENP8, Z-RLRGG-aminoluciferin cleavage. inhibition, % at 10 µM. actives 1.2% (n = 330,000). AID 2540, 2010; in the data active = inhibition above about 50%
SENP7 inh: SENP7 protease inhibitors, primary screen, biochemical, luminescence, uHTS. Sentrin-specific protease 7 (Homo sapiens), Q9BQF6. recombinant SENP7, Z-RLRGG-aminoluciferin luminescence, 40 min. inhibition, % at 5 µM. actives 1.5% (n = 330,000). AID 434973, 2010;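 active = inhibition above about 50% at the single test dose, limit read from the data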;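 also: plate controls were DMSO with enzyme for no effect and no enzyme buffer wells for full effect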
SENP8 confirm: SENP8 protease inhibitors, retest, confirmation, biochemical, luminescence, single concentration | Recombinant SENP8, Z-RLRGG-aminoluciferin luminescence, 60 min | AID 488912, 2010 | shares compounds with SENP7 inh | inhibition, % at 12.5 µM | actives 40% (n = 6,200);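 active = mean inhibition across replicates above about 50%, limit read from the data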
SENP6 confirm: SENP6 protease inhibitors, confirmation, biochemical, luminescence, single concentration. shares compounds with SENP7 inh. recombinant SENP6, Z-RLRGG-aminoluciferin luminescence. inhibition, % at 12.5 µM. actives 58% (n = 6,200)
SENP7 confirm: SENP7 protease inhibitors, retest, confirmation, biochemical, luminescence, single concentration. shares compounds with SENP7 inh. recombinant SENP7, Z-RLRGG-aminoluciferin luminescence, 40 min. inhibition, % at 12.5 µM. actives 69% (n = 6,200). AID 488917, 2010
Casp3 SENP sel: caspase-3 protease inhibitors, confirmation, selectivity assay for SENP inhibitor project, biochemical, single concentration; shares compounds with SENP7 inh; purified caspase-3, Z-DEVD-aminoluciferin luminescence, 60 min; inhibition, % at 12.5 µM; actives 60% (n = 6,200);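 active = mean inhibition above about 50%, limit read from the data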;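 also: plate controls were enzyme with DMSO for no effect and wells without caspase-3 for full effect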
SENP luc ctr: luminescence interference (SENP counter-screen). shares compounds with SENP7 inh. Pre-incubated SENP8/Z-RLRGG-aminoluciferin, luciferase luminescence interference. inhibition, % at 12.5 µM. actives 39% (n = 6,200). AID 488919;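 active = mean inhibition above about 50% when retested at one dose, limit read from the data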;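 also: plate controls were DMSO wells with completed reaction for no effect and substrate without enzyme for full effect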
An asterisk follows results filed as active; i = inactive; . = no result given. Compounds with a hit are over-represented: about 3% of the library has one in this group of screens.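 The calls were made as follows, unless noted: active = mean inhibition above about 50% in the one-dose retest (limit read from the data); inactive = the rest.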

SMILES	SENP6 inh	UBC13 polyUb	SENP8 block-1	Apaf1 inhib	SENP8 block-2	SENP7 inh	SENP8 confirm	SENP6 confirm	SENP7 confirm	Casp3 SENP sel	SENP luc ctr
Cn1cccc1C(=O)c1ccc(Cl)cc1Cl	-4	-14	15	2	-2	-3	.	.	.	.	.
Cc1sc(NC(=O)c2ccc(Br)s2)c(C(N)=O)c1C	76*	-1	-54	10	26	51*	25	20	45	22	11
Clc1cccc(NCc2ccccc2)n1	-8	2	7	-7	-5	-1	.	.	.	.	.
COc1ccc(/C(N)=N/OC(=O)CSc2ccccc2)cc1	77*	-1	13	2	42	63*	57*	65*	87*	.	41
CCCCCC(=O)Nc1ccc(C(=O)COC(=O)Cn2cnc3c2c(=O)n(C)c(=O)n3C)cc1	-17	-2	-5	11	-11	14	.	.	.	.	.
Fc1ccc(-c2nc3ccccc3[nH]2)cc1	83*	6	10	-8	64*	83*	-7	64*	89*	84*	72*
Cc1c(N=Cc2nc3ccccc3n2C)c(=O)n(-c2ccccc2)n1C	46	-19	26	6	51*	83*	58*	80*	99*	97*	12
CN(CCCn1cnc2c(OCc3ccccc3)ncnc21)Cc1ccco1	.	.	0	.	.	.	.	.	.	.	.
CC1=C(C(=O)N2CCCCCC2)CC(CC(=O)NCCCN(C)C)C(=O)N1Cc1ccc(C(C)(C)C)cc1 (centres undefined)	.	.	5	.	.	.	.	.	.	.	.
COc1ccc(-c2cn3nc(SCC(=O)NC4CCCCC4)ccc3n2)cc1	18	16	-382	2	14	61*	-14	-9	18	20	7
COc1cc2c3nnc(-c4ccc(F)cc4)c-3cn(Cc3cccc(F)c3)c2cc1OC	-12	20	-355	0	-4	8	.	.	.	.	.
COc1ccc(NC(=O)c2cccc(OC(F)F)c2)cc1Cl	76*	-4	12	5	64*	80*	9	76*	94*	60*	68*
Cc1ccc(Cl)cc1NC(=O)C[n+]1ccc(Cc2ccc([N+](=O)[O-])cc2)cc1	3	31	23	4	0	19	.	.	.	.	.
O=C(/C=C/c1ccccc1[N+](=O)[O-])NCCN1C(=O)S/C(=C\c2ccc(F)cc2)C1=O	18	-3	19	0	-11	81*	-10	-3	-6	5	3
CC(C)(C)c1ccc2c(c1)N(CC(=O)N1CCOCC1)C(=O)CO2	-3	11	11	-3	3	-1	.	.	.	.	.
Cc1ccc(C(=O)N2CCN=C2SCc2ccc([N+](=O)[O-])cc2)cc1C	-4	12	11	8	-4	3	.	.	.	.	.
CCn1c(SCC(=O)Nc2cc(C)on2)nc2c(c1=O)SCC2	-4	1	6	-2	-10	-10	.	.	.	.	.
Cc1cc(C(=O)N/N=C/C(Cl)=C/c2ccccc2)c(C)o1	49	-9	21	-1	28	53*	36	36	75*	42	40
O=C1NC[C@H](Cc2ccc(O)cc2)N(C[C@@H]2CCCN2C[C@H](Cc2ccc(O)cc2)N2C[C@H](Cc3ccccc3)N(CCc3ccccc3)C(=O)C2=O)C1=O	.	.	12	.	.	.	.	.	.	.	.
Fc1ccc(-c2nnc(-c3ccc(Cl)cc3Cl)o2)cc1	74*	6	7	5	72*	92*	60*	65*	86*	79*	14
COc1ccc(NC(=S)N(CCCN2CCCC2)Cc2cccn2Cc2ccc(Cl)cc2)cc1Cl	-5	25	34	36	-3	7	.	.	.	.	.
CC(=O)NCCc1ccc(S(=O)(=O)Nc2ccc3c(c2)OCCO3)cc1	-3	6	28	-5	-4	-7	.	.	.	.	.
O=C1C(c2c(O)[nH]c3ccccc23)=Nc2ccccc21	6	-49	21	-18	3	-9	.	.	.	.	.
Cc1ccccc1C(=O)O/N=C(\N)c1ccncc1	62*	-7	5	-10	30	65*	42	41	79*	81*	55*
CCN(CC)CCOc1c(Br)ccc2c1sc1nc3n(c(=O)c12)CCC3	-14	3	-5	1	6	-3	.	.	.	.	.
SMILES	SENP6 inh	UBC13 polyUb	SENP8 block-1	Apaf1 inhib	SENP8 block-2	SENP7 inh	SENP8 confirm	SENP6 confirm	SENP7 confirm	Casp3 SENP sel	SENP luc ctr
Cc1cc(N2CCOCC2)n2ncc(-c3ccccc3)c2n1	47	8	-260	-16	40	57*	55*	55*	84*	63*	30
O=C(Nc1cccc(-c2nn[nH]n2)c1)c1ccc(Cl)s1	51*	-7	2	2	22	16	42	36	72*	35	58*
c1ccc(-n2nc3c(ccc4cnnc43)[nH]2)cc1	89*	15	-479	15	74*	87*	50*	83*	97*	71*	30
Nc1c(N2CCOCC2)cc(Cl)c2nonc12	23	-65	2	14	13	21	.	.	.	.	.
NS(=O)(=O)c1ccc2nc(NC(=O)Nc3ccccc3F)sc2c1	76*	3	-4	12	59*	59*	69*	71*	90*	58*	76*
CCn1c(=O)cc(OCC(=O)NCCCN2CCCC2=O)c2ccccc21	-2	3	0	6	6	3	.	.	.	.	.
COc1ccc2oc(-c3ccco3)cc(=O)c2c1	81*	20	-462	-22	61*	80*	10	26	49	55*	9

Bioassay records: PubChem BioAssay, Sanford-Burnham Center for Chemical Genomics
